The source made the active and inactive calls. The rule behind the calls is not given here.
How the values were obtained:
[1] = Cytotoxicity against human PC3 cells after 72 hrs by MTT assay; format: functional; settings: PC-3, 72 h
Summary of the method: (§1)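 Cells exposed to increasing concentrations for about 72 h, and viability read by MTT. EC50 fitted with CompuSyn. Two independent experiments, each in triplicate, mean ± SEM. Compound stocks 10 mM in DMSO.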

[2] = system: MDA-MB-436; test: Cytotoxicity against human MDA-MB-436 cells after 72 hrs by MTT assay; format: functional, cell-based; summary of the method: as §1
[3] = biological target: Signal transducer and activator of transcription 3 (Homo sapiens) (UniProt P40763); test: Inhibition of STAT3 in human Hs578T cells assessed as reduction of cyclin D1 level at 0.3 to 3 uM after 24 hrs by Western blotting analysis; format: cell-based; settings: Hs-578T
Summary of the method: (§2)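 HS578T and SUM149PT cells given increasing concentrations for 24 h. Lysates immunoblotted with the indicated antibodies, β-actin as loading control.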

[4] = biological target: Signal transducer and activator of transcription 3 (Homo sapiens) (UniProt P40763); test: Inhibition of STAT3 in human Hs578T cells assessed as reduction of cyclin D1 mRNA expression at 0.3 to 1 uM after 24 hrs by RT-PCR analysis; format: cell-based; settings: Hs-578T
Summary of the method: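 HS578T and SUM149PT cells treated for 24 h with increasing concentrations. Transcripts measured by RT-PCR, normalized to GAPDH as loading control.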

[5] = system: HCC1937; test: Cytotoxicity against human HCC1937 cells after 72 hrs by MTT assay; format: functional, cell-based; summary of the method: as §1
[6] = biological target: Tyrosine-protein phosphatase non-receptor type 6 (Homo sapiens) (UniProt P29350); test: Induction of PTPN6 in human Hs578T cells assessed as inhibition of STAT3 phosphorylation at 3 uM after 16 hrs by Western blotting analysis in presence of pervanadate; format: cell-based; settings: Hs-578T
Summary of the method: (§3)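 HS578T and SUM149PT cells treated for 16 h without or with increasing pervanadate as a phosphatase inhibitor; JAK1/2 inhibitor CP690550 run in parallel. Lysates immunoblotted for phospho-STAT3 (Y705), with β-actin as loading control.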

[7] = system: Mus musculus; test: Toxicity in athymic Balb/c nude mouse xenografted with human SUM149 cells assessed as loss of appetite at 10 to 30 mg/kg, ip administered every other day for 5 days; format: organism-based; design: dose 10-30 mg/kg, route intraperitoneal; settings: in vivo, 120 h
Summary of the method: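 SUM149 cells (3×10^6) implanted subcutaneously in the right auxiliary region of male and female athymic nude mice (18–22 g). Groups of five, randomized; dosed ip every other day at 10 or 30 mg/kg from 1 mg/mL Cremophore 10%/PEG400 3%/PBS vehicle, vehicle control. Tumor volume by caliper (L×w×w/2); body weight, appetite, activity and lethargy monitored.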

[8] = system: A549; test: Antitumor activity against human A549 cells xenografted in athymic Balb/c nude mouse at 10 mg/kg, ip administered every other day for 27 days measured on day 9; format: functional; settings: route intraperitoneal, read-out: TGI
Summary of the method: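 Male and female athymic nude mice (18–22 g) implanted subcutaneously in the right auxiliary region with 3×10^6 A549 cells. Mice were randomized into groups of five 3 days after implantation, and dosing started at about 50 mm³ tumor. Working solution 1 mg/mL in 10% Cremophore/3% PEG400/87% PBS; ip every other day, vehicle control. Caliper volume L×w×w/2, mean ± SEM, n = 5.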

[9] = system: SUM149PT; test: Induction of PTPN6 mRNA expression in human SUM149PT cells after 24 hrs by RT-PCR analysis; format: functional, cell-based
Summary of the method: (§4)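 HS578T and SUM149PT cells given increasing concentrations for 24 h. PTPN6 mRNA measured by RT-PCR, with GAPDH as loading control.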

[10] = system: BT-549; test: Cytotoxicity against human BT549 cells after 72 hrs by MTT assay; format: functional, cell-based; summary of the method: as §1
[11] = biological target: Signal transducer and activator of transcription 3 (Homo sapiens) (UniProt P40763); test: Inhibition of STAT3 in human Hs578T cells assessed as reduction of STAT3 phosphorylation at Y705 after 24 hrs by Western blotting analysis; format: cell-based; settings: Hs-578T; summary of the method: as §2
[12] = biological target: Tyrosine-protein phosphatase non-receptor type 6 (Homo sapiens) (UniProt P29350); test: Induction of PTPN6 in human SUM149PT cells assessed as inhibition of STAT3 phosphorylation at 3 uM after 16 hrs by Western blotting analysis in presence of pervanadate; format: cell-based; summary of the method: as §3
[13] = biological target: Signal transducer and activator of transcription 3 (Homo sapiens) (UniProt P40763); test: Inhibition of STAT3 in human MCF7 cells assessed as reduction of IL-6 induced transactivation incubated for 1 hr prior to IL-6 challenge measured after 16 hrs by luciferase reporter gene assay; format: cell-based
Summary of the method: (§5)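 Cells transfected with the APRE-Luc STAT3-responsive reporter. Pretreated 1 h with increasing concentrations, then given 5 ng/mL IL-6: 2 h for HS578T, 16 h for MCF7. Luciferase read afterwards; relative activity as mean ± SD of triplicates.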

[14] = biological target: Signal transducer and activator of transcription 3 (Homo sapiens) (UniProt P40763); test: Inhibition of STAT3 in human Hs578T cells assessed as reduction of IL-6 induced STAT3 phosphorylation at Y705 incubated for 2 hrs prior to IL-6 challenge measured after 30 mins by Western blotting analysis; format: cell-based; settings: Hs-578T
Summary of the method: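 Cells pretreated with compound for 2 h, then stimulated with IL-6 at 5 ng/mL for 30 min. Lysates immunoblotted for phospho-STAT3 (Y705), with β-actin as loading control.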

[15] = Drug uptake in human MDA-MB-231 cell nucleus at 10 uM after 1 hr by two-photon confocal microscopy; format: ADME, cell-based; settings: mda-mb-231, 1 h
Summary of the method: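 MDA-MB-231 cells grown overnight on fibronectin/[…]-coated slides, then given 10 μM compound or DMSO for 1 h. Cells washed with PBS and fixed in 4% formaldehyde. Two-photon excitation at 725 nm, emission collected through a 500–550 nm filter.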

[16] = system: Hs-578T; test: Induction of PTPN6 mRNA expression in human Hs578T cells after 24 hrs by RT-PCR analysis; format: functional, cell-based; summary of the method: as §4
[17] = system: SUM149PT; test: Cytotoxicity against human SUM149PT cells after 72 hrs by MTT assay; format: functional, cell-based; summary of the method: as §1
[18] = biological target: Signal transducer and activator of transcription 3 (Homo sapiens) (UniProt P40763); test: Inhibition of STAT3 in human Hs578T cells assessed as reduction of IL-6 induced transactivation incubated for 1 hr prior to IL-6 challenge measured after 2 hrs by luciferase reporter gene assay; format: cell-based; settings: Hs-578T; summary of the method: as §5
[19] = system: SUM1315MO2; test: Cytotoxicity against human SUM1315MO2 cells after 72 hrs by MTT assay; format: functional, cell-based; summary of the method: as §1
[20] = system: MDA-MB-468; test: Cytotoxicity against human MDA-MB-468 cells after 72 hrs by MTT assay; format: functional, cell-based; summary of the method: as §1
[21] = system: A549; test: Cytotoxicity against human A549 cells after 72 hrs by MTT assay; format: functional; settings: A549, 72 h; summary of the method: as §1

Sequence of Signal transducer and activator of transcription 3 (Homo sapiens) (P40763 whole entry): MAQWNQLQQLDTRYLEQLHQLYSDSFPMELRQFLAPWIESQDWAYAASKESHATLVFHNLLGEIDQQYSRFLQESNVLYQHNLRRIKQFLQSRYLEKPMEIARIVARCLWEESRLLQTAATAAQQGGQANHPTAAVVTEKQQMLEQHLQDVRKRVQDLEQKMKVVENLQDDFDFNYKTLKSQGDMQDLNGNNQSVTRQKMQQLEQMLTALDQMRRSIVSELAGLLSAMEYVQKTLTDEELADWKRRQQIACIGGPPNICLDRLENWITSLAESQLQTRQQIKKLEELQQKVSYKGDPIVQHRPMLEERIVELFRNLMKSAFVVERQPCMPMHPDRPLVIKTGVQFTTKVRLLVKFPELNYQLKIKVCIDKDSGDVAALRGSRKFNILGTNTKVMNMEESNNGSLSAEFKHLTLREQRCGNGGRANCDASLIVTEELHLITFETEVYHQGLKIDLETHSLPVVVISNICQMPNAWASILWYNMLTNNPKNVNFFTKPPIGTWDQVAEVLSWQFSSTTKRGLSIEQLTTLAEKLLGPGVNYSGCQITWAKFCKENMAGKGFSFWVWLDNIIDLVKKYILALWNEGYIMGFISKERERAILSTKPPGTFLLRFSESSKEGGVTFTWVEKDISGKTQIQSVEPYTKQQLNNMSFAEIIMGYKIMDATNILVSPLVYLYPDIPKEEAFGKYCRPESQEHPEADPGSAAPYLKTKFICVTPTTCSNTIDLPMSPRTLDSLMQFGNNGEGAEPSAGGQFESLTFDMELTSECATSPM
Sequence of Tyrosine-protein phosphatase non-receptor type 6 (Homo sapiens) (P29350 whole entry): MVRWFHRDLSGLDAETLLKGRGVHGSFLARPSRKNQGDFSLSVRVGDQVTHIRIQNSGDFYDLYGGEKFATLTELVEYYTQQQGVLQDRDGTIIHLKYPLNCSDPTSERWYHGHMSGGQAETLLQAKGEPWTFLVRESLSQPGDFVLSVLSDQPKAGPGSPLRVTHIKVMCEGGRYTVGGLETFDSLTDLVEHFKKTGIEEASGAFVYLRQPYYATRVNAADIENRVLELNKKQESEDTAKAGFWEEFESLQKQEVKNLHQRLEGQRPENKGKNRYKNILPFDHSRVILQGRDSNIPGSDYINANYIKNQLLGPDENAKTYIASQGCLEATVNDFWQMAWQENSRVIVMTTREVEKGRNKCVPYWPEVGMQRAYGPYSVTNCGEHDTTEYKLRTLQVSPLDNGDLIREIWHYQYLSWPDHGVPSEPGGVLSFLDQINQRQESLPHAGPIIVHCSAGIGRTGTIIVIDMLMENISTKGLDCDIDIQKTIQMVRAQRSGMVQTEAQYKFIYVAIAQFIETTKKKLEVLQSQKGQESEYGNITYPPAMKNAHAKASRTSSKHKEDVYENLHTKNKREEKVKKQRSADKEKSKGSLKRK

- inhibition [3]: Active
- inhibition [4]: Active
- inhibition [6]: inactive
- inhibition [11]: Dose-dependent effect
- inhibition [12]: inactive
- inhibition [13]: Active
- inhibition [14]: Dose-dependent effect
- Drug uptake [15]: Not Active
- inhibition [18]: Dose-dependent effect
Structure (SMILES): Cc1c(OS(=O)(=O)c2cccc3c(N(C)C)cccc23)ccc2c1[nH]c1cc(O)ccc12
- GI50 [1]: 3000 nM
- Activity [2]: Active
- Activity [5]: Active
- Activity [7]: Non-toxic
- inhibition in vivo at 10 mg/kg [8]: 73.8%
- Activity [9]: Dose-dependent effect
- Activity [10]: Active
- Activity [16]: Dose-dependent effect
- Activity [17]: Active
- Activity [19]: Active
- Activity [20]: Active
- GI50 [21]: 2500 nM

Reference: ChEMBL document CHEMBL3352378, “Novel carbazole inhibits phospho-STAT3 through induction of protein-tyrosine phosphatase PTPN6” (J Med Chem, 2014)
